Published values from different studies.
Each line is one published result; the experiments were not run side by side.
Target: SRSF protein kinase 2 (SRPK2, Homo sapiens, UniProt P78362)

Compound | test | conditions | measurement | result
Cn1c2c(c3ccc(Cl)c(Cl)c31)C(C#N)C1(CCCC1)NC2=O (stereo not shown) | thermal stability, DSF | 10 µM | ΔTm | 0 °C
Cc1sc(C(=O)NC2COC2)cc1-n1cc(NC(=O)Nc2c(F)cccc2Cl)cn1 | enzyme activity, inhibitor | 10 µM | remaining activity | 114%
O=C(NS(=O)(=O)c1ccc(NCC2CCOCC2)c([N+](=O)[O-])c1)c1ccc(N2CCN(Cc3ccc(C(F)(F)F)cc3-c3ccc(Cl)cc3)CC2)cc1Oc1cnc2[nH]ccc2c1 | cell-free assay, competition with immobilised ligand | 1 µM | remaining binding | 100%
COc1cc(Cl)c(C(=O)N[C@@H](CN[C@H]2CC[C@@H](N)CC2)Cc2ccc(C#N)cc2)cc1-c1ccc(CN[C@H](C)c2ccc(C)cc2)o1 | enzyme activity, inhibitor | 1 µM | remaining activity | 98%
CN1CC(Oc2cnc(C#N)cc2-c2ccn3nc(NC(=O)C4CC4)cc3c2)C1 | enzyme activity, inhibitor | 1 µM | inhibition | 6%
COc1cccc(CNC(=O)c2nc3scc(COCc4ccc(C(=O)O)cc4)c3c(=O)[nH]2)c1 | cell-free assay, competition with immobilised ligand | 1 µM | remaining binding | 100%
COc1cc2ncnc(Nc3ccc(Oc4ccccc4)cc3C)c2cc1OC | enzyme activity, inhibitor | 1 µM | inhibition | 0%
Cn1c2c(c3ccccc31)C(C#N)C(C)(C)NC2=O (stereo not shown) | thermal stability, DSF | 10 µM | ΔTm | 0 °C
C#Cc1cccc(Nc2ncnc3cc(OCCOC)c(OCCOC)cc23)c1 | cell-free assay | 0.5 µM | remaining signal | 101%
COc1cc(-c2cc(-c3ccc(N4CCNCC4)cc3)cnc2C)cc(OC)c1OC | enzyme activity, inhibitor | 1 µM | inhibition | 2%
CCN(CC)CCNC(=O)c1c(C)[nH]c(/C=C2\C(=O)Nc3ccc(F)cc32)c1C | enzyme activity, inhibitor | 0.3 µM | inhibition | 6%
O=C1NC(=O)c2cc(Nc3ccc(F)cc3)c(Nc3ccc(F)cc3)cc21 | cell-free assay | 0.5 µM | remaining signal | 92.3%
CO[C@@H](C)c1c(Nc2ccc([C@H](N(C)C(=O)C3CCS(=O)(=O)CC3)C(F)(F)F)cc2)cnc2cc(Cl)nn12 | cell-free assay, competition with immobilised ligand | 1 µM | remaining binding | 100%
CCC1(CC)NC(=O)c2c(c3ccc(Cl)c(Cl)c3n2C)C1C#N (stereo not shown) | thermal stability, DSF | 10 µM | ΔTm | 0.1 °C
CN([C@@H]1CCc2c(CC(=O)O)c3ccccc3n2C1)S(=O)(=O)c1ccc(F)cc1 | cell-free assay, competition with immobilised ligand | 1 µM | remaining binding | 100%
CC(C)(C)c1nc(-c2cccc(NS(=O)(=O)c3c(F)cccc3F)c2F)c(-c2ccnc(N)n2)s1 | enzyme activity, inhibitor, radiometric | 1 µM | remaining activity | 111%

Compound | test | conditions | measurement | result
CCCS(=O)(=O)Nc1ccc(F)c(C(=O)c2c[nH]c3ncc(-c4ccc(Cl)cc4)cc23)c1F | enzyme activity, inhibitor | 1 µM | inhibition | < 10%
CCC(=N\O)/C(C)=C/c1ccc(F)cc1 | cell-free assay, competition with immobilised ligand | 1 µM | remaining binding | 75%
CC1(C)NC(=O)c2[nH]c3c(Cl)c(Cl)ccc3c2C1C#N (stereo not shown) | thermal stability, DSF | 10 µM | ΔTm | 0.4 °C
CCN(CC)c1ccc(C2=NNC(=O)CC2C)cc1[N+](=O)[O-] (stereo not shown) | enzyme activity, inhibitor | 10 µM | remaining activity | 100%
Cc1ccc(Nc2nccc(N(C)c3ccc4c(C)n(C)nc4c3)n2)cc1S(N)(=O)=O | enzyme activity, inhibitor | 0.3 µM | inhibition | -9%
N#CC1(c2ccccn2)CCN(Cc2cc(C(=O)N3CCCC3)c(=O)n3ccccc23)CC1 | cell-free assay, competition with immobilised ligand | 1 µM | remaining binding | 84%
Cc1ccc(NC(=O)c2ccc(C)c(C(F)(F)F)c2)cc1C#Cc1nn(C2CCC(O)CC2)c2ncnc(N)c12 (stereo not shown) | cell-free assay | 10 µM | remaining signal | 107%
O=C(O)c1cc(-c2ccc(C3CCNCC3)cc2)c2ccc(-c3ccc(C(F)(F)F)cc3)cc2c1 | cell-free assay, competition with immobilised ligand | 1 µM | remaining binding | 100%
N#CC1c2c([nH]c3c(Cl)c(Cl)ccc23)C(=O)NC12CCCCC2 (racemic) | thermal stability, DSF | 10 µM | ΔTm | 0.7 °C
C[C@@H]1CCN(C(=O)CC#N)C[C@@H]1N(C)c1ncnc2[nH]ccc12 | cell-free assay, inhibitor | 0.5 µM | remaining signal | 90.7%
Cn1c2c(c3ccc(Cl)c(Cl)c31)C(C#N)C1(CCOCC1)NC2=O (stereo not shown) | thermal stability, DSF | 10 µM | ΔTm | 0.2 °C
CC/C(=N\NC(=O)NCc1cccc(O)c1)c1ccc(O)c(C)c1O | enzyme activity, inhibitor | 0.1 µM | inhibition | -2.2%
CNC(=O)c1cc(Oc2ccc(NC(=O)Nc3ccc(Cl)c(C(F)(F)F)c3)cc2)ccn1 | enzyme activity, inhibitor | 0.3 µM | inhibition | 2%
Cc1cc(-n2nc(Cc3cc(F)cc(C(F)(F)F)c3)nc2C)ccc1C(N)=O | cell-free assay, competition with immobilised ligand | 1 µM | remaining binding | 100%
CCCOc1ccc(OC)c(F)c1C(=O)c1ccc(C(=O)N[C@@H]2CNC[C@H]2NC(=O)c2ccc3[nH]ncc3c2)cc1 | enzyme activity, inhibitor | 10 µM | remaining activity | 93%
